Laboratory results published in article PMC8598261 (European Journal of Medicinal Chemistry, 2021).
pIC50: −log10 of the molar value.

Legend:
[1] = target: T1, caspase-1 (Homo sapiens, UniProt P29466); assay: Caspase-1 inhibition assay, cleavage of fluorogenic substrate YVAD-AFC; type: biochemical; settings: for remaining activity at 100 µM: read-out: Enzyme activity (% at 100 μM)
T1 sequence (P29466 120-297 limits assumed): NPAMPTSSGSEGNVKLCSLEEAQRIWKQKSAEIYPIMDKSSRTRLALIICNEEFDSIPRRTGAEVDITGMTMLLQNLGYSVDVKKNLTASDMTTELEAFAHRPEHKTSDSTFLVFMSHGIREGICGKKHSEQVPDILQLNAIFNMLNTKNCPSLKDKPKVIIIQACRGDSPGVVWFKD
T1 sequence (P29466 317-404 limits assumed): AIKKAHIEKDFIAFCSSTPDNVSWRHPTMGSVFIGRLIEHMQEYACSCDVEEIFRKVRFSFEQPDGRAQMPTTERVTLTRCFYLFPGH
Outline: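 Fluorogenic caspase-1 assay: cleavage of YVAD-AFC releases free AFC, followed as a time course of fluorescence increase (Ex/Em 400/505 nm) and compared with an untreated control. Test compounds were run as 10-dose, 3-fold serial dilutions starting at 100 μM or 10 μM to give IC50. Residual activity at 100 μM is reported as % enzyme activity.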

[2] = test system: U937 cells; assay: U937 cell growth inhibition / cell viability by MTT assay; type: cell-based, human; settings: lowest concentrations (range 1 nM to 100 μM), 48 h
Outline: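 Human U937 cells were grown in RPMI 1640 with 10% FBS, penicillin and streptomycin at 37 °C in 5% CO2. They were seeded at 10000 cells/well and exposed to test compound at 1 nM–100 μM for 48 h, with matched DMSO-only controls. MTT (0.1 mg/well) was added for 4 h at 37 °C, then cells were lysed and A595 read. Viability is % of control (100%), mean of three independent experiments.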

pIC50 [1] | remaining activity at 100 µM [1] [%] | SMILES | cytotoxic effect [2]
4.27 | 40.5 | O=C(O)C[C@@H](O)CNC(c1ccccc1)c1nnnn1CCCC(=O)N1CCc2ccccc2C1 (mixture of isomers) [(3R)5 ag, Sodium (3R)-4-(((1-(4-(3,4-dihydroisoquinolin-2(1H)-yl)-4-oxobutyl)-1H-tetrazol-5-yl)(phenyl)methyl)amino)-3-hydroxybutanoate] | 
4.91 | 9.71 | CC(C)(C)CC(NC[C@H](O)CC(=O)O)c1nnnn1CCCC(=O)N1CCc2ccccc2C1 (mixture of isomers) [(3R)5ae, Sodium (3R)-4-((1-(1-(4-(3,4-dihydroisoquinolin-2(1H)-yl)-4-oxobutyl)-1H-tetrazol-5-yl)-3,3-dimethylbutyl)amino)-3-hydroxybutanoate] | 
4.49 | 29 | O=C(O)C[C@@H](O)CNC(c1cccs1)c1nnnn1CCCC(=O)N1CCc2ccccc2C1 (mixture of isomers) [(3R)5ah, Sodium (3R)-4-(((1-(4-(3,4-dihydroisoquinolin-2(1H)-yl)-4-oxobutyl)-1H-tetrazol-5-yl)(thiophen-2-yl)methyl)amino)-3-hydroxybutanoate] | 
4.11 | 49.6 | O=C(O)C[C@@H](O)CNC(c1cccs1)c1nnnn1CCCC(=O)NCc1ccccc1 (mixture of isomers) [(3R)5bf, Sodium (3R)-4-(((1-(4-(benzylamino)-4-oxobutyl)-1H-tetrazol-5-yl)(thiophen-2-yl)methyl)amino)-3-hydroxybutanoate] | 
4.82 | 4.45 | CC(C)(C)CC(c1nnnn1CCCC(=O)N1CCc2ccccc2C1)N(Cc1ccccc1)C[C@H](O)CC(=O)O (mixture of isomers) [(3R)16ac, Sodium (3R)-4-((1-(1-(4-(3,4-dihydroisoquinolin-2(1H)-yl)-4-oxobutyl)-1H-tetrazol-5-yl)-3,3-dimethylbutyl)(benzyl)amino)-3-hydroxybutanoate] | 
4.17 | 48.6 | O=C(O)C[C@H](O)CNC(c1ccccc1)c1nnnn1CCCC(=O)N1CCc2ccccc2C1 (mixture of isomers) [(3S)5 ag, Sodium (3S)-4-(((1-(4-(3,4-dihydroisoquinolin-2(1H)-yl)-4-oxobutyl)-1H-tetrazol-5-yl)(phenyl)methyl)amino)-3-hydroxybutanoate] | 
4.29 | 37.2 | O=C(O)C[C@H](O)CNC(c1cccs1)c1nnnn1CCCC(=O)N1CCc2ccccc2C1 (mixture of isomers) [(3S)5ah, Sodium (3S)-4-(((1-(4-(3,4-dihydroisoquinolin-2(1H)-yl)-4-oxobutyl)-1H-tetrazol-5-yl)(thiophen-2-yl)methyl)amino)-3-hydroxybutanoate] | 
 | > 96.7 | CC(NCC(O)CC(=O)O)c1nnnn1CCCC(=O)N1CCc2ccccc2C1 (centres unmarked) [5aa, Sodium 4-((1-(1-(4-(3,4-dihydroisoquinolin-2(1H)-yl)-4-oxobutyl)-1H-tetrazol-5-yl)ethyl)amino)-3-hydrxybutanoate] | 
 |  | CC(C)(C)CC(NCC(O)CC(=O)[O-])c1nnnn1CCCC(=O)N1CCc2ccccc2C1.[Na+] (centres unmarked) [5ae, Sodium-4-((1-(1-(4-(3,4-dihydroisoquinolin-2(1H)-yl)-4-oxobutyl)-1H-tetrazol-5-yl)-3,3-dimethylbutyl)amino)-3-hydroxybutanoate] | low or is not significant
 | > 96.7 | CC(NCC(O)CC(=O)O)c1nnnn1CCCC(=O)NCc1ccccc1 (centres unmarked) [5ba, Sodium 4-((1-(1-(4-(benzylamino)-4-oxobutyl)-1H-tetrazol-5-yl)ethyl)amino)-3-hydroxybutanoate] | 
 | > 96.7 | CC(C)C(NCC(O)CC(=O)O)c1nnnn1CCCC(=O)NCc1ccccc1 (centres unmarked) [5bb, Sodium 4-((1-(1-(4-(benzylamino)-4-oxobutyl)-1H-tetrazol-5-yl)-2-methylpropyl)amino)-3-hydroxybutanoate] | 
 | > 96.7 | O=C(O)CC(O)CNC(c1ccccc1)c1nnnn1CCCC(=O)NCc1ccccc1 (centres unmarked) [5be, Sodium 4-(((1-(4-(benzylamino)-4-oxobutyl)-1H-tetrazol-5-yl)(phenyl)methyl)amino)-3-hydroxybutanoate] | 
 | > 96.7 | O=C(O)CC(O)CNC(c1cccs1)c1nnnn1CCCC(=O)NCc1ccccc1 (centres unmarked) [5bf, Sodium 4-(((1-(4-(benzylamino)-4-oxobutyl)-1H-tetrazol-5-yl)(thiophen-2-yl)methyl)amino)-3-hydroxybutanoate] | 
 | > 96.7 | COc1cc2c(cc1OC)CN(C(=O)CCCn1nnnc1C(NCC(O)CC(=O)O)C(C)C)CC2 (centres unmarked) [5ca, Sodium 4-((1-(1-(4-(6,7-dimethoxy-3,4-dihydroisoquinolin-2(1H)-yl)-4-oxobutyl)-1H-tetrazol-5-yl)-2-methylpropyl)amino)-3-hydroxybutanoate] | 
 | > 96.7 | COc1cc2c(cc1OC)CN(C(=O)CCCn1nnnc1C(NCC(O)CC(=O)O)c1cccs1)CC2 (centres unmarked) [5ce, Sodium 4-(((1-(4-(6,7-dimethoxy-3,4-dihydroisoquinolin-2(1H)-yl)-4-oxobutyl)-1H-tetrazol-5-yl)(thiophen-2-yl)methyl)amino)-3-hydroxybutanoate] | 
 |  | CC(C)CC(c1nnnn1CCCC(=O)N1CCc2ccccc2C1)N(Cc1ccccc1)CC(O)CC(=O)[O-].[Na+] (centres unmarked) [16aa, Sodium 4-(benzyl(1-(1-(4-(3,4-dihydroisoquinolin-2(1H)-yl)-4-oxobutyl)-1H-tetrazol-5-yl)-3-methylbutyl)amino)-3-hydroxybutanoate] | low or is not significant
